Results published in ChEMBL document CHEMBL2417372, “Design, synthesis, and mechanism of action of 2-(3-hydroxy-5-methoxyphenyl)-6-pyrrolidinylquinolin-4-one as a potent anticancer lead” (Bioorg Med Chem Lett, 2013).
The source made the active and inactive calls. The calls are words filed in the database; no cut-off is given here.

Key:
[1] = Cytotoxicity against human Hep3B cells after 48 hrs; format: functional, cell-based, Hep 3B2
Outline: (§1)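 MTT viability assay on log-phase cells at 37 °C, exposed to compound or DMSO vehicle for 48 h. MTT (1 mg/mL in PBS) was then added for 2 h, and absorbance was read at 570 nm with 630 nm correction. IC50 is the concentration giving 50% proliferation inhibition. Cells were cultured in 5% CO2: HL-60 in RPMI-1640 with 10% FBS; Hep3B in DMEM/F12 with 10% FBS; Detroit 551 in DMEM with 10% FBS.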

NCI-H460 = test: Cytotoxicity against human NCI-H460 cells after 48 hrs; format: functional, cell-based; details: NCI-H460, 48 h
Detroit 551 = test: Cytotoxicity against human Detroit 551 cells after 48 hrs; format: cell-based; details: Detroit 551, 48 h; outline: as §1
HL-60 = test: Cytotoxicity against human HL60 cells after 48 hrs; format: functional, cell-based; details: HL-60, 48 h; outline: as §1
Tubulin (Sus scrofa) = Tubulin (Sus scrofa) (UniProt P02554+P02550); details: 1 uM
Tubulin (Homo sapiens) [2] = target: T1, Tubulin (Homo sapiens) (UniProt P68371+Q9H4B7+P0DPH7+P68366+Q13509+Q71U36+P04350+Q3ZCM7+P07437+P68363+Q9BQE3+Q6PEY2+Q13885+Q9BVA1+Q9BUF5); test: Inhibition of tubulin polymerization in human NCI-H522 cells assessed as beta-tubulin accumulation in cytoskeletal fraction at 100 nM after 24 hrs by Western blot analysis; format: cell-based
Outline: (§2)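 NCI-H522 cells were exposed for 24 h to compound (10, 30 or 100 nM) or DMSO vehicle. They were then lysed 5 min at 37 °C in hypotonic buffer (1 mM MgCl2, 2 mM EGTA, 0.5% NP-40, protease inhibitors, 20 mM Tris-HCl pH 6.8) and centrifuged at 15,000 × g for 10 min at 25 °C. α- and β-tubulin were assessed in the cytoskeletal fraction.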

Tubulin (Homo sapiens) [3] = target: T1, Tubulin (Homo sapiens); test: Inhibition of tubulin polymerization in human NCI-H522 cells assessed as alpha-tubulin accumulation in cytoskeletal fraction at 100 nM after 24 hrs by Western blot analysis; format: cell-based; outline: as §2

Chain of Tubulin (Sus scrofa) (P02550 whole entry, looked up): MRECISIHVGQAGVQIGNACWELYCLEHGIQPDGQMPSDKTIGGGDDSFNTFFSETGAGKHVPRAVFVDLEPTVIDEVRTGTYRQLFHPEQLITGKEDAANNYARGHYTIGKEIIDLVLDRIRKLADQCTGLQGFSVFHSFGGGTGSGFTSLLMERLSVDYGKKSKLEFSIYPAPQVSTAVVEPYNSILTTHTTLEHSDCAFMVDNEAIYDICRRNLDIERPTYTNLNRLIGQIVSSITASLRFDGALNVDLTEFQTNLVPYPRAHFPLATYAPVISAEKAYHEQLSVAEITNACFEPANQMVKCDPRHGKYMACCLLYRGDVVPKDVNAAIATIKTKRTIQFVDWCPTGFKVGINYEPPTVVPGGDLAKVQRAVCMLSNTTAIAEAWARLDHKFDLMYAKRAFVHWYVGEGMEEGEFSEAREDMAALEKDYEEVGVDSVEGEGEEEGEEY
Chain of Tubulin (Sus scrofa) (P02554 whole entry, looked up): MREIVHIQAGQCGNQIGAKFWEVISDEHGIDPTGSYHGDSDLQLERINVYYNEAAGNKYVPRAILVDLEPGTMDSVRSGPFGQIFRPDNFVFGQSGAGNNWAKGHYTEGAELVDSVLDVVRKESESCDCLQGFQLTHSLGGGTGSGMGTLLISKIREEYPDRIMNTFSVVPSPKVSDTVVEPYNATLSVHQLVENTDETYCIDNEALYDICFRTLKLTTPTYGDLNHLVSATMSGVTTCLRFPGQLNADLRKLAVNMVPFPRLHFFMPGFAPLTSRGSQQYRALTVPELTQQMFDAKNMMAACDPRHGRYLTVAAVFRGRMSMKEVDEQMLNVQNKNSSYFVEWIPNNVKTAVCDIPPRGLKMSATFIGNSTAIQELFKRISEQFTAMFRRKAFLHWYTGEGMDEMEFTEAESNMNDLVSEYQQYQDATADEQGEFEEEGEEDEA

inhibition (Tubulin (Sus scrofa)) | inhibition (Tubulin (Homo sapiens) [2]) | inhibition (Tubulin (Homo sapiens) [3]) | SMILES | IC50 [1] | IC50 (NCI-H460) | IC50 (Detroit 551) | IC50 (HL-60)
 |  |  | COc1cc(O)cc(-c2cc(=O)c3cc4c(cc3[nH]2)OCO4)c1 | > 50 µM | > 50 µM | > 50 µM | 0.5 µM
 |  |  | CCOc1cc(O)cc(-c2cc(=O)c3cc(N4CCCC4)ccc3[nH]2)c1 | 0.07 µM | 0.59 µM | 13.2 µM | 0.02 µM
 |  |  | O=c1cc(-c2ccc(O)cc2)[nH]c2cc3c(cc12)OCO3 | 22.3 µM | > 100 µM | 41 µM | 3.26 µM
 |  |  | O=c1cc(-c2cc(O)cc(O)c2)[nH]c2cc3c(cc12)OCO3 | > 25 µM | > 25 µM |  | 8.71 µM
Active | Active | Active | CC[C@]1(O)C[C@@H]2CN(CCc3c([nH]c4ccccc34)[C@@](C(=O)OC)(c3cc4c(cc3OC)N(C)[C@H]3[C@@](O)(C(=O)OC)[C@H](OC(C)=O)[C@]5(CC)C=CCN6CC[C@]43[C@@H]65)C2)C1 |  |  |  | 
Active | Active | Active | CC[C@]1(O)C[C@H]2CN(CCc3c([nH]c4ccccc34)[C@@](C(=O)OC)(c3cc4c(cc3OC)N(C=O)[C@H]3[C@@](O)(C(=O)OC)[C@H](OC(C)=O)[C@]5(CC)C=CCN6CC[C@]43[C@@H]65)C2)C1 |  |  |  | 
 |  |  | COc1cc(O)cc(-c2cc(=O)c3cc(N(C)C)ccc3[nH]2)c1 | 6.15 µM | > 50 µM | > 50 µM | 0.22 µM
 |  |  | Oc1cccc(-c2cc(O)c3cc4c(cc3n2)OCO4)c1 | 1.05 µM | 17 µM | 21.8 µM | 0.25 µM
 |  |  | COc1cc(O)cc(-c2cc(=O)c3cc(N4CCOCC4)ccc3[nH]2)c1 | 6.03 µM | > 100 µM | > 100 µM | 3.9 µM
 |  |  | CCOc1cc(O)cc(-c2cc(=O)c3cc4c(cc3[nH]2)OCO4)c1 | 25 µM | > 25 µM |  | 0.5 µM
 |  |  | O=c1cc(-c2cc(O)cc(O)c2)[nH]c2ccc(N3CCCC3)cc12 | 1.58 µM | 13.9 µM | > 25 µM | 0.34 µM
 |  |  | O=c1cc(-c2ccccc2O)[nH]c2cc3c(cc12)OCO3 | 8.04 µM | 19.1 µM | 48.9 µM | 7.62 µM
 |  |  | COc1cccc(-c2cc(O)c3cc4c(cc3n2)OCO4)c1 | 0.08 µM | 0.2 µM | 4.77 µM | 0.08 µM
